# Screening data as filed in PubChem.
# An excerpt weighted towards active compounds, which were near 3% of everything screened.
# SENP8 block-1 = blocks the human protease SENP8 | purified SENP8, Z-RLRGG-aminoluciferin cleavage, luminescence | AID 2540 | Q96LD8 | inhibition, % at 10 µM | 1.2% of 330,000 active; in the data active = inhibition above about 50%
# Target sequence (Q96LD8 whole entry, looked up): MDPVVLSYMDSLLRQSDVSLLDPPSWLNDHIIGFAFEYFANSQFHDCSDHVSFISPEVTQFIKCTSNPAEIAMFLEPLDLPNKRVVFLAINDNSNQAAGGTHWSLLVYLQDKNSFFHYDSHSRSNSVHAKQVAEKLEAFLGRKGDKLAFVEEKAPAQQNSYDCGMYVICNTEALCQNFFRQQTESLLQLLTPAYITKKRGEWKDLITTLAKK
# SENP6 block = inhibitors of human SENP6 protease | Recombinant SENP6 catalytic domain, aminoluciferin luminescence | 1.8% of 330,000 active | inhibition, % at 10 µM | Q9GZR1;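 active = inhibition above about 50% at the single tested dose, limit read from the data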
# SENP8 block-2 = blocks human SENP8 cleavage of Nedd8 substrate; Q96LD8; recombinant SENP8, Nedd8 substrate fluorescence; inhibition, % at 20 µM; 0.64% of 360,000 active; in the data active = inhibition mostly above about 40%, no sharp cut-off; inactive = mostly below about 27%
# Apaf-1 inh = inhibitors of human Apaf-1 apoptosome | inhibition, % at 20 µM | reconstituted apoptosome caspase-3 activity, DEVD-Rh110 fluorescence | O14727 | AID 489030 | 0.71% of 330,000 active; active = inhibition of at least 40% at 20 µM
#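 System – cell-free apoptosome with Apaf-1, procaspase-3 and caspase-9 · Buffer or medium – pH 7.5 Hepes buffer with CHAPS, BSA, DTT · Also added – cytochrome c with DEVD-Rh110 · Times – 30 min compound preincubation, 50 min activation, room temperature · Technique – Rh110 fluorescence intensity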
# SENP7 block = blocks the human protease SENP7. inhibition, % at 5 µM. 1.5% of 330,000 active. Q9BQF6. recombinant SENP7, Z-RLRGG-aminoluciferin luminescence, 40 min. AID 434973;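 active = inhibition above about 50% at the single test dose, limit read from the data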
# UBC13 polyUb = human UBC13 polyubiquitination inhibition; P61088; 0.47% of 330,000 active; UBC13 polyubiquitin chain formation, TR-FRET; inhibition, % at 20 µM; in the data active = inhibition above about 45%, passing the limit was not always enough; inconclusive = no clear call, values can overlap the other calls
# Target sequence (P61088 whole entry, looked up): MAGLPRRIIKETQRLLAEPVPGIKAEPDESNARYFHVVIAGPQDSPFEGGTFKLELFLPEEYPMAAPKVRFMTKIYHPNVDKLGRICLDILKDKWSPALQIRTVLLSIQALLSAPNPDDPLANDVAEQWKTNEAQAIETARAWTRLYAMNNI
# Casp3 UBC13 ctr = caspase-3 inhibition (UBC13 counter-screen); shares compounds with UBC13 polyUb; Recombinant caspase-3, Caspase-Glo 3/7 luminescence, 60 min; inhibition, % at 20 µM; 4% of 1,400 active; AID 488856;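 active = mean inhibition across replicates above about 26%, limit read from the data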
# Target sequence (P42574 whole entry, looked up): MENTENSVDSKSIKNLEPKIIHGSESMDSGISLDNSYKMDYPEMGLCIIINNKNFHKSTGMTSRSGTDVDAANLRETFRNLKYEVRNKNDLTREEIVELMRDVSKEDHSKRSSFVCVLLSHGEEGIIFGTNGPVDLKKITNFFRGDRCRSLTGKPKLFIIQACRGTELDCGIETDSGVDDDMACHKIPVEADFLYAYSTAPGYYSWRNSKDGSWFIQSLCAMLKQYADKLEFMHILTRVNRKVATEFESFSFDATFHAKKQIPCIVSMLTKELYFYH
# UBC13 conf = human UBC13 polyubiquitin inhibition, confirmed | 68% of 1,400 active | UBC13 polyubiquitination, TR-FRET, biochemical | shares compounds with UBC13 polyUb | inhibition, % at 10 µM; in the data active = inhibition above about 45%; inconclusive = no clear call, values can overlap the other calls
# Hits are given with their value; - = inactive; ? = inconclusive; . = no result shown.
SMILES,SENP8 block-1,SENP6 block,SENP8 block-2,Apaf-1 inh,SENP7 block,UBC13 polyUb,Casp3 UBC13 ctr,UBC13 conf
CC1=C(C(=O)N(C)C)CC(CC(=O)NCCCCc2ccccc2)C(=O)N1Cc1ccc(C(C)(C)C)cc1 (centres undefined),.,.,-,.,.,.,.,.
Cc1ccc(N2CC(C(=O)OCC(=O)c3c(N)n(CC(C)C)c(=O)n(C)c3=O)CC2=O)cc1 (centres undefined),-,-,-,-,-,-,.,.
CC(C)n1cnc2c(Nc3ccc(F)c(Cl)c3)nc(NCCO)nc21,-,-,-,-,-,-,.,.
COc1ccc(-c2sc3ccccc3c2C#Cc2cncn2C)cc1,-,-,-,-,-,58.7,-,-
Cc1c(N/N=C(\C#N)C(=O)c2ccc(Cl)cc2)c(=O)n(-c2ccccc2)n1C,.,.,-,.,.,.,.,.
Cc1ccc(S(=O)(=O)N2CCCC(C(=O)NNCC(=O)Nc3cc(F)ccc3F)C2)cc1 (centres undefined),-,-,-,-,-,47.8,-,-
NCC12CC3CC(C1)CC(c1ccc(Cl)cc1)(C3)C2,-,-,-,-,-,57.4,-,76.3
CCc1nc2ccc(C(=O)Nc3cccc(OC)c3)cn2c1N(C)Cc1ccc(OC)cc1,.,.,-,.,.,.,.,.
c1cc2c(cc1C1CCCCC1)c1c3n2CCCNC3CCC1 (centres undefined),-,-,-,-,-,64,-,72
O=C1c2cccc3cccc(c23)C(=O)N1CCN1CCN(CC(O)COc2ccccc2)CC1 (centres undefined),-,-,-,-,-,53.8,-,-
Cc1ccc(NC(=O)CSc2nc3ccccc3c(=O)n2CCCC(=O)NCCCN2CCOCC2)cc1C,-,-,-,-,-,47.9,-,54.9
C/C(=N/OC(=O)c1ccc(C)cc1)c1ccc(N2C(=O)C3CCCCC3C2=O)cc1 (centres undefined),-,-,-,-,-,-,.,.
COc1ccc2ccccc2c1/C=N/Nc1cccc(C(=O)O)c1,-,-,-,-,-,-,.,.
COc1ccc(CNC(=O)COC(=O)c2cc(C)oc2C)cc1,.,.,-,.,.,.,.,.
CCCN1CCN(C(=O)C2CCN(c3ncnc4c3nc3n4CCCCC3)CC2)CC1,-,-,-,-,-,76.6,-,94.0
CC(Oc1cccc(Br)c1)C(=O)NNC(=O)c1ccccn1 (centres undefined),-,-,-,-,-,47.0,-,90.7
O=C(NCc1ccncc1)C1Cc2c(-c3ccccc3Oc3ccccc3)ccnc2O1 (centres undefined),.,.,-,.,.,.,.,.
COc1ccc(OCC(=O)NNC(=O)c2ccccn2)cc1,-,-,-,-,-,68.9,-,95.5
COc1ccccc1NC(=O)CN1CCC(n2c(C)nc3cc(F)ccc32)CC1,-,-,-,-,-,104,-,112
COc1ccc(-c2oc(=O)c3cc(OC)c(OC)cc3c2C#CCCCO)cc1,-,-,-,-,-,-,.,.
COCCN1C(=O)CCC1(C)c1nnnn1Cc1ccccc1 (centres undefined),.,.,-,.,.,.,.,.
CC1(C(=O)Nc2cnc3ccccc3c2)CCN1C(=O)C/C=C/c1ccccc1 (centres undefined),.,.,-,.,.,.,.,.
C=CCn1c(SCc2ccc(Cl)cc2)nc2cc(C(=O)N3CCC(C(N)=O)CC3)ccc2c1=O,-,-,-,-,-,57.4,-,47.6
COc1cc2c3c(c1)c(N=NC(N)=S)c(O)n3C(C)(C)C=C2C,-,-,-,-,-,80.3,-,84.1
COc1ccc(-c2oc(=O)c3cc(OC)c(OC)cc3c2C#CC2(O)CCCCC2)cc1,-,-,-,-,-,46.6,-,-
SMILES,SENP8 block-1,SENP6 block,SENP8 block-2,Apaf-1 inh,SENP7 block,UBC13 polyUb,Casp3 UBC13 ctr,UBC13 conf
OC[C@@H]1CN(Cc2cccc(C(F)(F)F)c2)C[C@H](n2cnc3c(NCc4ccncc4)ncnc32)O1,.,.,-,.,.,.,.,.
CC(=O)Nc1ccc(NC(=O)c2nc(S(=O)(=O)Cc3cccc(C)c3)ncc2Cl)cc1,-,-,-,-,-,45.1,-,46.9
COc1ccc(Cl)cc1NC(=O)CN1CCC(n2nnc3cc(C)ccc32)CC1,-,-,-,-,-,46,-,51
O=C(Nc1ccncc1)c1cccc(S(=O)(=O)N2CCc3ccccc32)c1,-,-,-,-,-,-,.,.
CC1=CC(C)(C)n2c(O)c(N=NC(N)=S)c3cccc1c32,-,-,-,-,-,75.9,-,93.6
Cc1ccc2c(c1)COc1c3ccc(C(=O)NCCO)cc3nn1-2,-,-,-,-,-,-,.,.
COc1ccc(S(=O)(=O)N2CCN(c3ccc4nnc(-c5ccccc5)n4n3)CC2)cc1,-,-,-,64.9,-,51.2,-,-
CCOc1ccc(Cn2c3ccc(OC)cc3c3nc4ccccc4nc32)cc1,.,.,-,.,.,.,.,.
COc1ccc(C[C@H]2CN3C(=NC[C@@H]3Cc3ccccc3)N2CCNC(=O)CCC2CCCCC2)cc1,-,-,-,51.7,-,77.9,-,69.1
CCOC(=O)[C@]12CCCC=C1N(CCC1=CCCCC1)C(=O)[C@H](CC(=O)NCc1cccc3ccccc13)C2,.,.,-,.,.,.,.,.
O=C(Cc1ccc(NC(=O)C2CCCN(C(=O)CCc3ccccc3)C2)cc1)Nc1cccc(C(=O)N2CCCC2)c1 (centres undefined),.,.,-,.,.,.,.,.
COc1ccc(N(C)C(=O)Nc2ccc3nsnc3c2)cc1,.,.,-,.,.,.,.,.
CCOC(=O)CSc1nc2ccccc2c(=O)n1CCCCCC(=O)NCc1ccco1,-,-,-,-,-,46.6,-,47.0
COc1ccc(C)cc1NC(=O)c1cc(S(=O)(=O)N2CCCCC2)ccc1N1CCOCC1,-,-,-,-,-,65,-,51
CN1CCN(CC/C=C2/c3ccccc3Sc3ccc(S(=O)(=O)N(C)C)cc32)CC1,-,-,-,-,-,55.0,-,-
O=C(NCCCN1CCCCC1)C1CCN(c2ncnc3c2nc2n3CCCCC2)CC1,-,-,-,-,-,72.8,-,86.2
CC1(C)CC(Cc2ccc(C(F)(F)F)cn2)N(C(=O)OC(C)(C)C)C1 (centres undefined),.,.,-,.,.,.,.,.
COCCNc1nc(Nc2ccc(C(=O)OC)cc2)c2sccc2n1,.,.,-,.,.,.,.,.
Cc1cccc(C(O)c2ncc(-c3ccccc3)[nH]2)c1C (centres undefined),.,.,-,.,.,.,.,.
CC1(Cc2ccc(OC(F)(F)F)cc2)C(=O)Nc2c(Cl)ccc(Cl)c21 (centres undefined),.,.,-,.,.,.,.,.
CC(C(=O)NC1CCCC1)N(C(=O)c1snc(C(N)=O)c1N)c1ccc2c(c1)OCCO2 (centres undefined),-,-,-,-,-,72.2,-,72.1
C[C@H](CO)N1C[C@H](C)[C@@H](CN(C)Cc2ccc(C(=O)O)cc2)Oc2ncc(-c3ccc(C(=O)N(C)C)cc3)cc2C1=O,.,.,-,.,.,.,.,.
O=c1[nH]nc(-c2ccc([N+](=O)[O-])o2)c(=O)[nH]1,.,.,-,.,.,.,.,.
